# Rows were chosen to be rich in hits. Some 2.2% of all compounds tested hit in one or more screens of this group.
# NadD inh = NadD (S. aureus) enzyme inhibition; purified NadD enzyme, colorimetric absorbance read-out; inhibition, % at 20 µM; hit rate 0.78% among 360,000; in the data active = inhibition above about 26%
# ARFGAP1 inh = rat ARFGAP1 inhibition. Q62848. Arfgap1-stimulated ARF1 GTP hydrolysis, GDP FP detection. inhibition, % at 16.5 µM. hit rate 0.26% among 360,000. AID 651572;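 active = inhibition above a per-plate limit, mean inhibition of low control wells plus 3 SD, cut at about 25% in these data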;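 also: 0% = DMSO wells with enzyme and 100% = wells lacking Arfgap1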
# Target sequence (Q62848 1-136 limits assumed): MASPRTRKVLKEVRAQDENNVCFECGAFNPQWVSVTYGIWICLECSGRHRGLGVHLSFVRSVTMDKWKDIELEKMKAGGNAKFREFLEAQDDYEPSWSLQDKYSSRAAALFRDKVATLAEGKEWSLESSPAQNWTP
#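 System: truncated rat Arfgap1 GAP domain / Medium: HEPES-based buffer, pH 7.5 / Also added: N-terminally truncated human ARF1-GTP substrate / Incubation: enzyme reaction 120 min at 25 °C after 20 min preincubation / Measured by: FP of antibody-bound GDP Alexa 633 tracer, ex 620/em 688 nm / Replicates: singlicate, each compound tested once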
# rCAG binder = binds r(CAG) RNA repeats; AID 651821; r(CAG) RNA repeat, TO-PRO-1 dye displacement fluorescence; inhibition, % at 3 µM; hit rate 1.3% among 370,000;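 active = inhibition above the plate cutoff, the mean of all test compounds on that plate plus 3 SD, cut at about 35% in these data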;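 also: 0% = DMSO alone and 100% = 100 µM mitoxantrone as full dye displacement; higher means more dye released from RNA so lower well fluorescence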
# ASAP1 inh = blocks human ASAP1-stimulated Arf1 GTP hydrolysis; GDP FP detection; AID 624377; hit rate 0.19% among 360,000; inhibition, % at 16.5 µM; in the data active = inhibition above about 25%;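 also: 0% = vehicle with enzyme and substrate and 100% = no enzyme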
# Target sequence (Q9ULH1 325-724 limits assumed): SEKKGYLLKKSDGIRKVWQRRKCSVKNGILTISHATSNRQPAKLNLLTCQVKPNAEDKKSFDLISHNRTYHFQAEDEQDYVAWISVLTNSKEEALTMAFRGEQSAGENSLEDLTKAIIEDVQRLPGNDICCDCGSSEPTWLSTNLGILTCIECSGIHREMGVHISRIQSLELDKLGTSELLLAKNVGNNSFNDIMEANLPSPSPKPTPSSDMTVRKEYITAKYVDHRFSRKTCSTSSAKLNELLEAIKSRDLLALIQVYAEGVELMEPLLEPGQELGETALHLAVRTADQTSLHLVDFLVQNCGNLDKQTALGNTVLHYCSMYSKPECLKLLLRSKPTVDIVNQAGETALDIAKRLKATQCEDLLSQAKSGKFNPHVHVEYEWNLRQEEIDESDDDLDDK
# rCAG bind conf = r(CAG) RNA repeat binding, confirmation | shares compounds with rCAG binder | TO-PRO-1 dye displacement fluorescence | inhibition, % at 3 µM | hit rate 70% among 4,300;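 active = inhibition above a per-plate cutoff, the mean inhibition of sample wells plus 3 SD, cut at about 35% in these data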;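 also: loss of TO-PRO-1 fluorescence as compound displaces dye from 1x1 AA loop RNA; 0% = DMSO only wells and 100% = 100 µM mitoxantrone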
# DNA CAG counter = counter-screen for rCAG RNA binders: DNA CAG dye complex inhibitors. inhibition, % at 3 µM. hit rate 94% among 4,300. shares compounds with rCAG binder. d(CAG) DNA oligo TO-PRO-1 dye displacement, fluorescence;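 active = inhibition above its plate's cutoff, the mean test-well inhibition plus 3 SD, cut at about 4.8% in these data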;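 also: 0% = DNA dye mix with DMSO and 100% = 100 µM mitoxantrone; hits displace the dye from DNA and so lower well fluorescence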
# dCAG dye DR = DNA CAG dye complex inhibition, dose response counter-screen; shares compounds with rCAG binder; DNA CAG/GTC duplex TO-PRO-1 dye displacement fluorescence; IC50, µM; hit rate 20% among 250; in the data active = IC50 below about 10 µM
# * marks the source's active call; other numbers are inactive results; i = inactive; . = no result given.
SMILES,NadD inh,ARFGAP1 inh,rCAG binder,ASAP1 inh,rCAG bind conf,DNA CAG counter,others
COc1cc(C(=O)NCCNC(=O)c2ccco2)cc(OC)c1OC,19,-8,46*,3,43*,13*,
COc1ccc2c(c1)CNC2CS(=O)(=O)NCC(C)C (stereo not drawn),.,.,7,.,.,.,
COc1cc(/C=C2\SC(=O)N(c3ccc(O)cc3)C2=O)cc(OC)c1OC,-3,10,-1,9,.,.,
CC(=O)Oc1cc2c3c(c1)/C(=C1/SC(=S)NC1=O)C(=O)N3C(C)(C)C=C2C,15,7,59*,7,92*,73*,
O=C(Cn1nnc(-c2ccc(N3CCOCC3)cc2)n1)c1cccc(F)c1,.,.,4,.,.,.,
O=S1(=O)c2c(cccc2N2CCC[C@@H]2CO)O[C@@H]2CCN1C2,.,.,2,.,.,.,
COc1ccc(CN(Cc2ccc(C(=O)O)cc2)C(=S)Nc2ccccc2Cl)cc1OC,-2,7,15,-5,.,.,
COc1ccc(C2Nc3cccc(O)c3C(=O)N2Cc2ccccc2)cc1COc1ccc(NC(C)=O)cc1 (stereo not drawn),6,15,15,12,.,.,
Cc1ccc(S(=O)(=O)N2[C@@H](c3ccc(Cl)cc3)C(C(=O)O)=C[C@H]2CC2CCCC2)cc1,6,-4,77*,-2,77*,40*,
O=C1C=CC(n2cc(F)c(=O)[nH]c2=O)O1 (stereo not drawn),-6,4,1,-9,.,.,
CCc1nc2ccc(C(=O)NCc3cccs3)cn2c1N(C)Cc1nccs1,2,2,0,-5,.,.,
O=C1Nc2c(Cl)cc(Cl)cc2C12Nc1ccccc1S2 (stereo not drawn),.,-1,41*,17,13,8.0*,
CCCCn1c2nc3ccccc3nc2c2c(=N)oc(C)nc21,-1,4,3,-7,.,.,
C/C(=N\Nc1nc2ccccc2s1)c1ccc(Br)s1,-1,17,35*,11,17,8.7*,
CCC(C)c1ccc(OCC(=O)Nc2cccc(C(=O)Nc3ccc(C(=O)O)cc3)c2)cc1 (stereo not drawn),14,15,75*,5,75*,39*,
COCCn1c(=O)[nH]c2cc(C(=O)N3CCN(c4cccc(C)c4C)CC3)ccc2c1=O,6,-5,0,-9,.,.,
COc1ccccc1-n1c(SCC(=O)O)nc2c(sc(=S)n2-c2ccc(C)c(C)c2)c1=O,2,0,48*,1,72*,33*,dCAG dye DR=>30
COc1ccc(C(=O)N/C(=C/c2ccc(Cl)cc2)C(=O)Nc2ccc(C(=O)O)cc2)cc1,0,0,46*,0,42*,12*,
Cc1ccc(F)c(S(=O)(=O)NC(=O)C2(C)CCN2C(=O)Cc2ccc(C(C)(C)C)cc2)c1 (stereo not drawn),4,4,32,10,.,.,
Cc1ccc(C)c(OCC(=O)Nc2ccc(C(=O)O)cc2NC(=O)COc2cc(C)ccc2C)c1,9,3,74*,-13,75*,40*,
Cc1onc(-c2c(F)cccc2Cl)c1-c1ncc(-c2ccc(Cl)cc2)o1,.,1,1,8,.,.,
CC(c1ccccc1)N1C(=O)c2ccc(C(=O)Nc3ccccc3C(=O)O)cc2C1=O (stereo not drawn),-3,-27,81*,3,87*,70*,
CSc1nsc(N/N=C/c2ccccc2)c1C#N,-5,13,23,18,.,.,
CCc1ccc(C2CC3C(CN2S(=O)(=O)c2ccc(C)cc2)C(=O)CC(c2ccc(CC)cc2)N3S(=O)(=O)c2ccc(C)cc2)cc1 (stereo not drawn),.,-11,8,-1,.,.,
CCCCOc1ccc(C(=O)Nc2ccc(S(=O)(=O)Nc3onc(C)c3C)cc2)cc1,6,-12,77*,-2,53*,21*,
SMILES,NadD inh,ARFGAP1 inh,rCAG binder,ASAP1 inh,rCAG bind conf,DNA CAG counter,others
CCOc1cc2c3c(c1)C(C)=CC(C)(C)N3C(=O)C2=O,-6,1,-2,16,.,.,
O=C(Nc1ccc(Cl)cc1)c1csc([C@@H]2O[C@H](CO)[C@@H](O)[C@H]2O)n1,0,-11,-2,0,.,.,
COc1cc(CCc2ccccc2)c(C(=O)O)c(O)c1CC=C(C)C,5,1,79*,12,77*,41*,
CCC(C(=O)O)N1C(=O)/C(=C/C(C)=C/c2ccccc2)SC1=S (stereo not drawn),-2,-6,61*,3,76*,31*,dCAG dye DR=i
O=C(O)CNc1nc(-c2ccccc2)nc2c1oc1ccccc12,-1,4,12,4,.,.,
O=C(Nc1cc(S(=O)(=O)N2CCOCC2)ccc1O)c1ccc2c(c1)S(=O)(=O)c1ccccc1C2=O,9,-3,43*,-1,69*,31*,
CC1=NC2=CC=CC3=NC(C(Cl)(Cl)Cl)=NC(=N1)N23,.,6,2,15,.,.,
Cc1ccc(S(=O)(=O)N2[C@@H](c3ccc(F)cc3)C(C(=O)O)=CC[C@H]2c2ccc3c(c2)OCO3)cc1,0,9,53*,9,51*,17*,
COc1ccc(Cc2nnc(NS(=O)(=O)c3ccc([N+](=O)[O-])cc3)s2)cc1,5,9,44*,3,49*,17*,
Cc1ccc(Nc2nc(-c3cccs3)cs2)nc1,7,8,7,10,.,.,
O=C(NCCc1ccccc1F)c1ccc2c(c1)ncn2C1CCCCC1,.,.,1,.,.,.,
Cc1ccc(NC(=O)Cn2c(=O)oc3cc(S(=O)(=O)N4CCC(C)CC4)ccc32)cc1C,12,9,46*,-17,36*,15*,
CC(=O)C(=Cc1cn(-c2ccccc2)nc1-c1ccccc1)C(C)=O,-2,-4,0,7,.,.,
N#Cc1c(N2C(=O)Nc3ccccc3N2O)sc2c1CCCCCC2,7,13,45*,1,34,11*,
CC(C)C(OC(=O)C1=Cc2ccccc2OC1)C(=O)NCC1CCCO1 (stereo not drawn),15,-9,35*,2,48*,17*,
O=C1CC(c2ccccc2)=NN1c1ccccc1,2,1,53*,1,7,4.8*,
Cc1nc2c(C(=O)NCCc3ccccc3Cl)c[nH]n2c(=O)c1Cl,23,-26,71*,-11,74*,33*,dCAG dye DR=4.5*
O=C(COC(=O)c1cc(=O)[nH]c2ccccc12)NCc1ccc(Cl)cc1,-2,-2,2,-8,.,.,
Cc1cccc(NC(=O)CN2C(=O)S/C(=C\c3ccc(-c4cccc(C(=O)O)c4C)o3)C2=O)c1,.,8,15,12,.,.,
COc1ccc(OC)c(-n2c(-c3cc(-c4ccccc4)n[nH]3)n[nH]c2=S)c1,3,-14,7,2,.,.,
CN(C)/C=C/C(=O)c1ccc([N+](=O)[O-])c(CS(=O)(=O)c2ccccc2)c1,-5,-3,35*,-6,4,3,
COc1cccc(OC[C@@H](O)CN2CCC(C(O)(c3ccccc3)c3ccccc3)CC2)c1,.,.,-1,.,.,.,
COC(=O)[C@]1(CNC(C)=O)CC(=O)N(C)[C@@H]1c1ccccc1,.,.,4,.,.,.,

# Screening data from PubChem.
